Screening results (PubChem BioAssay)
Only some compounds are listed: those with a hit (about 4.9% of all), similar ones and a draw of the others.
APP 5'UTR act = activates APP 5'UTR luciferase reporter; SH-SY5Y APP 5'UTR luciferase reporter, luminescence; zero percent = DMSO vehicle wells; 190,000 compounds, 1% hits; activation, % at 2 µM;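 active means activation above a set limit, based on mean plus 3 SD of controls, cut at about 140% in these data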
NF-kB expr up = NF-kB expression increase, human neuronal cells | NF-kB reporter expression; hits give high values | fold change at 12.5 µM | 190,000 compounds, 1.6% hits | AID 1239; in the data active means fold change above about 3.3
STAT3 inh = STAT3 signaling inhibition | AID 862 | 190,000 compounds, 0.89% hits | inhibition, % at 5.5 µM | U3A cells, IL-6 STAT3-luciferase reporter, luminescence; host cell line lacks STAT1;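 active means inhibition above the mean inhibition across all screened compounds plus 3 SD, cut at about 44% in these data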
STAT3 activator = activators of IL-6 induced STAT3 signaling; U3A cells, IL-6 STAT3-luciferase reporter, luminescence; 100% = signal with IL-6 EC80 alone; activation (% of control), % at 5.6 µM; 190,000 compounds, 0.91% hits; AID 871;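 active means activation above the screen-wide mean of compound activation plus 3 SD, cut at about 130% in these data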
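Material: human U3A cells carrying STAT3-luciferase construct. Measured by: reporter luminescence signal. Timing: compound 1 h, then IL-6 6 h at 37 °C.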
STAT1 blocker = reduces IFN-gamma driven STAT1 reporter signal; NIH 3T3 STAT1-luciferase reporter, luminescence; inhibition, % at 5.5 µM; 200,000 compounds, 0.35% hits;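 active means inhibition above a set limit, the mean inhibition across all tested compounds plus 3 SD, cut at about 34% in these data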
STAT1 activator = increases IFN-gamma driven STAT1 reporter signal | NIH 3T3 STAT1-luciferase reporter, luminescence; 100% = IFN-gamma alone, no compound | activation (% of control), % at 5.5 µM | 200,000 compounds, 2.6% hits | AID 932;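 active means activation above the screen-wide mean activation plus 3 SD, cut at about 130% in these data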
Of the large screens only hits and unclear results are named; the others gave an inactive call.

CCOC(=O)CSc1nc(-c2ccc3c(c2)OCO3)ccc1C#N	APP 5'UTR act 202
CC/C(=C\C1CCCCC1)C(NP(=O)(c1ccccc1)c1ccccc1)c1ccccc1 (stereo not given)	none
CC(C)c1ccc(/C=C/C(=O)Nc2nncs2)cc1	NF-kB expr up 7, STAT1 activator 145
COc1cc([N+](=O)[O-])ccc1NC(=O)Nc1ccc2c(c1)OCCO2	none
O=C(CCSc1ccccn1)Nc1ccc(Br)cc1	NF-kB expr up 3.4, STAT1 activator 140
Cc1[nH]c2ccccc2c1/C=N/NC(=O)Nc1ccccc1	STAT3 activator 148, STAT1 activator 131
COCCNc1ncnc2c1cnn2-c1ccc(Cl)cc1	APP 5'UTR act 197, NF-kB expr up 7.4, STAT1 activator 156
CNc1cnn(-c2ccc(C)cc2)c(=O)c1Sc1ccc(C)cc1	none
O=c1c(-c2cc3ccccc3o2)[n+]([O-])c2ccccc2n1OCc1ccccn1	STAT1 activator 142
CN(C)/C=C/C(=O)c1cnc(-c2ccccc2)s1	NF-kB expr up 3.8, STAT1 activator 131
Cc1cnc(NC(=O)c2cc3ccccc3o2)s1	STAT3 inh 60, STAT1 blocker 43
COc1ccc(OC(=O)c2cnn(-c3ccccc3)c2C)cc1	NF-kB expr up 5.93, STAT1 activator 150.5
CCOc1ccc(/C=N/NC(=O)CC(=O)NCc2ccccc2)cc1	none
COCC1CCN(Cc2nc(-c3cccs3)no2)C1 (stereo not given)	STAT1 activator 135 (no result: NF-kB expr up)
O=C(N/N=C/c1ccncc1)c1ccc2c(c1)OCO2	none
CCOc1ccc2nc(NC(=O)CN3CCN(C)CC3)sc2c1	none
COc1ccccc1NC(=O)Nc1ccc2c(c1)OCCO2	STAT1 activator 133.1 (no result: APP 5'UTR act)
O=c1oc2ccccc2n1CSc1nc2ccccc2s1	NF-kB expr up 3.3, STAT1 activator 137
O=c1sc(Nc2ccccc2)nc2ccccc12	none
COCCn1c(C)cc(C(=O)COC(=O)c2ccccc2Br)c1C	STAT3 inh 85, STAT1 blocker 86
O=c1c2ccc([N+](=O)[O-])cc2ncn1Cc1ccccc1C(F)(F)F	none
Cc1ccc(N2Cc3ccccc3C2=S)cc1	APP 5'UTR act 201, NF-kB expr up 6.8, STAT1 activator 136
c1ccc2nc(-c3nc4ccccc4o3)ccc2c1	STAT3 inh 80, STAT1 blocker 38
COc1ccc(Nc2ccnc(Nc3ccc(OC)cc3)n2)cc1	none
CC1CC(=O)Nc2ccccc2N1C(=O)CN1CCN(c2ccccc2)CC1 (stereo not given)	none
COC(=O)c1sc2nc(-c3ccco3)ccc2c1N	APP 5'UTR act 161.7, STAT1 activator 141.4
CCOC(=O)c1cc(CC)sc1NC(=O)c1ccc([N+](=O)[O-])c(N2CCOCC2)c1	none
Cc1ccc(COn2c(-c3ccc(Cl)cc3)nc3ccc([N+](=O)[O-])cc32)cc1	NF-kB expr up 5.32, STAT1 activator 135.0 (no result: APP 5'UTR act)
O=C(COn1nnc2ccccc21)N1CCN(Cc2ccccc2)CC1	none
Cn1cccc1/C=N/NC(=O)c1sc2ccccc2c1Cl	STAT1 activator 131
O=C(Nc1cc(S(=O)(=O)N2CCOCC2)ccc1Cl)C(=O)c1c(-c2ccccc2)cc2ccccn12	none
O=C(/C=C/c1ccco1)Nc1nc(-c2ccccn2)cs1	STAT1 activator 129
CC(C)Oc1ccc(CCc2n[nH]c(=S)n2-c2ccccc2)cc1	none
CC(=O)c1cccc(NC(=O)c2ccc(C(=O)Nc3cccc(C(C)=O)c3)nc2)c1	none
CC(=O)c1sc(NC(=O)C=C(C)C)nc1C	none
CCS(=O)(=O)N1Cc2ccccc2CC1C(=O)Nc1nccs1 (stereo not given)	STAT1 activator 133
O=C(COC(=O)c1ccc(S(=O)(=O)Nc2ccccc2)cc1)NCCC1=CCCCC1	none
CCc1nnc(NC(=O)Cn2nc(-c3ccccc3OC)ccc2=O)s1	none
C=CCn1c(C)cc(C(=O)COc2ncnc3sccc23)c1C	APP 5'UTR act 182
CN1CCN(S(=O)(=O)c2ccc(N3CCc4ccccc4C3)nc2)CC1	none
CC(C)(C)c1ccc(OCC(=O)N/N=C/c2ccc(N3CCOCC3)cc2)cc1	none
O=C(N/N=C/c1ccc[nH]1)c1ccccc1[N+](=O)[O-]	none
Cc1ccc(C(=O)c2cc3ccccc3o2)cc1C	NF-kB expr up 3.7, STAT1 activator 136
CN(CC(=O)NC(=O)NC(C)(C)C)CC(=O)Nc1ccccc1Cl	none
Cc1ccc(/C(N)=N/OC(=O)c2cccc(F)c2)cc1	NF-kB expr up 4.6, STAT1 activator 137
O=C(Nc1ccc(F)c(F)c1)c1ccc2c(c1)OCO2	STAT1 activator 138
Cn1c(SCc2ccc(F)cc2)nnc1-c1ccccn1	STAT1 activator 140
COc1ccc(-c2cnn3c(N)c(S(=O)(=O)C(C)(C)C)cnc23)cc1	NF-kB expr up 6.4
C=CCSc1nc2ccccc2n1C(=O)/C=C/c1ccc(OC)c(OC)c1	none
NC(=O)NCCC1=CCCCC1	none
Cc1sc2ncnc(N3CCCCC3)c2c1C	none (no result: APP 5'UTR act)
CCCOC(=O)c1ccc(NC(=O)CC(C)(C)C)cc1	NF-kB expr up 5.53, STAT1 activator 144.2
O=C(Nc1nc2ccc(C(=O)N3CCCCC3)cc2s1)C1CCCCC1	none
COc1ccc(/C=C/c2nc(-c3ccccc3O)n[nH]2)cc1	APP 5'UTR act 170, NF-kB expr up 7.6
CCc1ccc(CN(C)C(=O)CCc2nnc(CCc3ccccc3OC)o2)nc1	none
COc1cc(S(=O)(=O)n2nnc3ccccc32)c(OC)cc1Cl	STAT1 blocker 34.7
O=C(CSCc1ccccc1F)NCc1ccccc1	STAT1 activator 133
CCCCCCn1c(=O)[nH]c2nc3cc(N)ccc3nc2c1=O	none
FC(F)(F)c1cccc(OCCN2CCN(Cc3ccccc3)CC2)c1	none
Cc1cccc(NC(=O)c2c(O)c3cccc4c3n(c2=O)CC4)c1	STAT3 activator 158 (no result: NF-kB expr up)
CC(C)(C)c1ccc(C(=O)Nc2ccc(Cl)cc2)cc1	STAT1 activator 130
COC(=O)c1cc(-c2ccc(OC)cc2)n[nH]1	none
O=S(=O)(Cc1cccc(C(F)(F)F)c1)c1ncn[nH]1	none
CCN(CCn1cccn1)C(=O)CCc1nnc(-c2ccc3c(c2)OCO3)o1	none
COc1ccccc1-c1nnc(SCc2nc3ccccc3s2)n1C	none
CC(C)C(=O)Nc1nc(-c2ccc([N+](=O)[O-])cc2)cs1	none
Cc1c(-c2ccc(Cl)cc2)oc(=O)c2c(N)n(-c3ccccc3)nc12	none
